Experimental data as given in ChEMBL document CHEMBL1139738, “Pyridine-3-propanoic acids: Discovery of dual PPARalpha/gamma agonists as antidiabetic agents” (Bioorg Med Chem Lett, 2006).

How the values were obtained:
[1] = target: T1, Peroxisome proliferator-activated receptor alpha (Homo sapiens) (UniProt Q07869); assay: Agonist activity at human PPAR alpha in a HepG2 cells by PPAR-GAL4 transactivation assay relative to GW-2331; format: functional, cell-based
T1 sequence (whole entry): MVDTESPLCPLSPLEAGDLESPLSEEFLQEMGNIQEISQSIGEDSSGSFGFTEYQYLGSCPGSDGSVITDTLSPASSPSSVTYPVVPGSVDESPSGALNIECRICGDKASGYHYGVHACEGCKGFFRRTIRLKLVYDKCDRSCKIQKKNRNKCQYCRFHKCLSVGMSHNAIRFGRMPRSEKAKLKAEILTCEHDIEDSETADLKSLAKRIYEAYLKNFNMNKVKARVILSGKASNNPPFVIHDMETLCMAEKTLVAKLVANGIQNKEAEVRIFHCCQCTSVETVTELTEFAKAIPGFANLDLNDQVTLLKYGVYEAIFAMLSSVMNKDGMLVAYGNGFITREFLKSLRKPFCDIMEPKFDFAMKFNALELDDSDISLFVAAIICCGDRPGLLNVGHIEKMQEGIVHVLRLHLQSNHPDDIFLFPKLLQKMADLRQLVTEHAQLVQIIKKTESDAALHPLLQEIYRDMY

[2] = target: T2, Peroxisome proliferator-activated receptor alpha (Homo sapiens, UniProt Q07869); assay: Agonist activity at human PPAR alpha in a HepG2 cells by PPAR-GAL4 transactivation assay; format: functional, cell-based
T2 sequence (Q07869 whole entry): T1 sequence (whole entry)

[3] = target: T2, Peroxisome proliferator-activated receptor alpha; assay: Displacement of radiolabeled GW-2331 from human PPAR alpha by SPA binding assay
[4] = target: T3, Peroxisome proliferator-activated receptor gamma (Homo sapiens, UniProt P37231); assay: Agonist activity at human PPAR gamma in a HepG2 cells by PPAR-GAL4 transactivation assay; format: functional, cell-based
T3 sequence (P37231 whole entry): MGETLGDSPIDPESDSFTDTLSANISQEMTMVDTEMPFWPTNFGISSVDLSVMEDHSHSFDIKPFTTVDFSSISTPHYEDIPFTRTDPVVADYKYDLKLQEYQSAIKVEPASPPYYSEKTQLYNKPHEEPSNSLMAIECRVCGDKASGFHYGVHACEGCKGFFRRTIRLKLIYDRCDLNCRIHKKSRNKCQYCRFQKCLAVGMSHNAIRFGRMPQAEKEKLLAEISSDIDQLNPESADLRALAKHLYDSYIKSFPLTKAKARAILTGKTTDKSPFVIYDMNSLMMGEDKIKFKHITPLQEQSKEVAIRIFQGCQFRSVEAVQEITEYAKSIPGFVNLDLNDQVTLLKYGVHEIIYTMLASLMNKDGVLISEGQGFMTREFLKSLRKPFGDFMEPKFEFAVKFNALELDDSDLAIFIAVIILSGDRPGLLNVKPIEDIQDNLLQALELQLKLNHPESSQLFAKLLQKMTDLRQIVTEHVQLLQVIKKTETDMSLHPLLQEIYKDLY

[5] = target: T3, Peroxisome proliferator-activated receptor gamma; assay: Displacement of radiolabeled darglitazone from human PPAR gamma by SPA binding assay
[6] = system: Mus musculus; assay: Reduction of hematocrit in orally dosed db/db mouse at 1 mg/kg after 8 days relative to control; format: functional; design: scale not given: the % may be the effect or the level left; conditions: route oral
Procedure, shortened: (§1)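 Male db/db mice, 7 weeks old, with lean controls, given vehicle or compound by oral gavage once daily for 8 days. Plasma glucose, triglycerides, hematocrit and body weight measured before dosing on day −1 and 2 h post-dose on day 8. Percent change is expressed versus vehicle control, with significance at p < 0.05.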

[7] = system: Mus musculus; assay: Reduction of plasma triglycerides in orally dosed db/db mouse at 10 mg/kg after 8 days relative to control; format: functional; design: scale not given: the % may be the effect or the level left; conditions: route oral; procedure, shortened: as §1
[8] = system: Mus musculus; assay: Increase in body weight in orally dosed db/db mouse at 10 mg/kg in a 8 day study; format: functional; conditions: route oral; procedure, shortened: as §1
[9] = Oral bioavailability in Sprague-Dawley rat; format: ADME, organism-based; conditions: in vivo
Procedure, shortened: (§2)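 Pharmacokinetics in male Sprague–Dawley rats given iv and oral doses. Outputs are iv clearance (mL/min/kg), oral half-life, dose-normalized oral AUC (h μg/mL) and oral bioavailability (%).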

[10] = Half life in orally dosed Sprague-Dawley rat; format: ADME, organism-based; conditions: in vivo, po; procedure, shortened: as §2
[11] = system: Mus musculus; assay: Reduction of plasma glucose in orally dosed db/db mouse at 1 mg/kg after 8 days relative to control; format: functional; design: scale not given: the % may be the effect or the level left; conditions: route oral; procedure, shortened: as §1
[12] = system: Mus musculus; assay: Reduction of hematocrit in orally dosed db/db mouse at 10 mg/kg after 8 days relative to control; format: functional; design: scale not given: the % may be the effect or the level left; conditions: route oral; procedure, shortened: as §1
[13] = system: Mus musculus; assay: Reduction of plasma triglycerides in orally dosed db/db mouse at 1 mg/kg after 8 days relative to control; format: functional; design: scale not given: the % may be the effect or the level left; conditions: route oral; procedure, shortened: as §1
[14] = system: Mus musculus; assay: Increase in body weight in orally dosed db/db mouse at 1 mg/kg after 8 days relative to control; format: functional; conditions: route oral; procedure, shortened: as §1
[15] = system: Mus musculus; assay: Reduction of plasma glucose in orally dosed db/db mouse at 10 mg/kg after 8 days relative to control; format: functional; design: scale not given: the % may be the effect or the level left; conditions: route oral; procedure, shortened: as §1
[16] = Clearance in iv dosed Sprague-Dawley rat; format: ADME, organism-based; conditions: in vivo; procedure, shortened: as §2
[17] = target: T4, Peroxisome proliferator-activated receptor gamma (Homo sapiens) (UniProt P37231); assay: Displacement of radiolabeled darglitazone from human PPAR gamma at 100 uM by SPA assay
T4 sequence (whole entry): T3 sequence (P37231 whole entry)
Procedure, shortened: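 Scintillation proximity assay on human PPARγ using radiolabelled darglitazone as the displaced ligand, following published procedures. Single-concentration lines report percent displacement at the stated test concentration; Ki was determined for compounds with a full curve.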

[18] = target: T1, Peroxisome proliferator-activated receptor alpha (Homo sapiens); assay: Displacement of radiolabeled GW-2331 from human PPAR alpha by SPA assay at 11 uM
Procedure, shortened: (§3)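 Scintillation proximity assay on human PPARα using radiolabelled GW2331 as the displaced ligand, following published procedures. Single-concentration lines report percent displacement at the stated test concentration; Ki was determined for compounds with a full curve.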

[19] = system: Mus musculus; assay: Reduction of plasma triglycerides in orally dosed db/db mouse at 0.03 mg/kg after 8 days relative to control; format: functional; design: scale not given: the % may be the effect or the level left; conditions: route oral; procedure, shortened: as §1
[20] = system: Mus musculus; assay: Reduction of hematocrit in orally dosed db/db mouse at 0.03 mg/kg after 8 days relative to control; format: functional; design: scale not given: the % may be the effect or the level left; conditions: route oral; procedure, shortened: as §1
[21] = system: Mus musculus; assay: Increase in body weight in orally dosed db/db mouse at 0.03 mg/kg after 8 days relative to control; format: functional; conditions: route oral; procedure, shortened: as §1
[22] = system: Mus musculus; assay: Reduction of plasma glucose in orally dosed db/db mouse at 0.03 mg/kg after 8 days relative to control; format: functional; design: scale not given: the % may be the effect or the level left; conditions: route oral; procedure, shortened: as §1
[23] = target: T1, Peroxisome proliferator-activated receptor alpha (Homo sapiens); assay: Displacement of radiolabeled GW-2331 from human PPAR alpha by SPA assay at 100 uM; procedure, shortened: as §3

Row | SMILES | %max [1] | EC50 [2] | Ki [3] | other results
1 | COC(C)(Cc1ccc(OCCc2nc(-c3ccccc3)oc2C)nc1)C(=O)O (stereo not given) | 106% | 144 nM | 330 nM | 
2 | CCOC(CC)(Cc1ccc(OCCc2nc(-c3ccccc3)oc2C)nc1)C(=O)O (stereo not given) | 64% | 4670 nM | 15100 nM | EC50 [4]: 2810 nM; Ki [5]: 14400 nM
3 | Cc1oc(-c2ccccc2)nc1CCOc1ccc(CC(C)(C)C(=O)O)cn1 | 112% | 534 nM | 6800 nM | 
4 | CN(CCOc1ccc(CC2SC(=O)NC2=O)cc1)c1ccccn1 (stereo not given) | 6% |  |  | 
5 | CO[C@@](C)(Cc1ccc(OCCc2nc(-c3ccccc3)oc2C)nc1)C(=O)O | 99% | 111 nM | 570 nM | Activity [6]: 3.8%; Activity [7]: 205%; Activity [8]: 16.8%; bioavailability [9]: 87%; half-life [10]: 582 min; Activity [11]: 88%; Activity [12]: 7.2%; Activity [13]: 177%; Activity [14]: 13.2%; Activity [15]: 106%; clearance [16]: 2.2 mL/min/kg
6 | Cc1oc(-c2ccccc2)nc1CCOc1ccc(CC2(C(=O)O)CCC2)cn1 | 94% | 238 nM | 633 nM | EC50 [4]: 125 nM; Ki [5]: 394 nM
7 | Cc1oc(-c2ccccc2)nc1CCOc1ccc(CC2(C(=O)O)CCOCC2)cn1 |  |  |  | Activity [17]: 32%; inhibition [18]: 2%
8 | Cc1oc(-c2ccccc2)nc1CCOc1ccc(CC(C(=O)O)C(C)(C)C)cn1 (stereo not given) |  |  | 9400 nM | Ki [5]: 12000 nM
9 | Cc1oc(-c2ccccc2)nc1CCOc1ccc(CC2(C(=O)O)CCCCC2)cn1 |  |  | 8300 nM | 
10 | Cc1oc(-c2ccccc2)nc1CCOc1ccc(CC(C(=O)O)C(C)C)cn1 (stereo not given) | 93% | 426 nM | 4100 nM | 
11 | Cc1oc(-c2ccccc2)nc1CCOc1ccc(CC2(C(=O)O)CC2)cn1 | 39% | 6150 nM |  | inhibition [23]: 44%
12 | Cc1oc(-c2ccccc2)nc1CCOc1ccc(CC(CC(C)C)C(=O)O)cn1 (stereo not given) | 98% | 1720 nM | 430 nM | EC50 [4]: 1650 nM; Ki [5]: 360 nM
13 | CCC(Cc1ccc(OCCc2nc(-c3ccccc3)oc2C)nc1)C(=O)O (stereo not given) | 106% | 150 nM | 1300 nM | 
14 | Cc1oc(-c2ccc(C#N)cc2)nc1CCOc1ccc(CC2(C(=O)O)CCCO2)cn1 (stereo not given) | 167% | 31 nM | 314 nM | EC50 [4]: 28 nM; Ki [5]: 334 nM
15 | Cc1oc(-c2ccccc2)nc1CCOc1ccc(CC(C)C(=O)O)cn1 (stereo not given) | 93% | 287 nM | 3000 nM | 
16 | Cc1oc(-c2ccccc2)nc1CCOc1ccc(CC2(C(=O)O)CCOC2)cn1 (stereo not given) |  |  |  | inhibition [23]: 33%; Ki [5]: 17000 nM
17 | Cc1oc(-c2ccccc2)nc1CCCOc1ccc(CC2(C(=O)O)CCCO2)cn1 (stereo not given) |  |  | 1840 nM | Ki [5]: 810 nM
18 | CCCC(Cc1ccc(OCCc2nc(-c3ccccc3)oc2C)nc1)C(=O)O (stereo not given) | 92% | 770 nM | 880 nM | 

Second part, led by results:

Row | %max [1] | EC50 [2] | Ki [3] | SMILES | other results
19 | 96% | 33 nM | 43 nM | CCOC(Cc1ccc(OCCc2nc(-c3ccccc3)oc2C)nc1)C(=O)O (stereo not given) | 
20 | 95% | 83 nM | 180 nM | COC(Cc1ccc(OCCc2nc(-c3ccccc3)oc2C)nc1)C(=O)O (stereo not given) | 
21 | 117% | 46 nM | 99 nM | Cc1oc(-c2cccc(Cl)c2)nc1CCOc1ccc(CC2(C(=O)O)CCCO2)cn1 (stereo not given) | 
22 | 81% | 8 nM | 100 nM | Cc1oc(-c2cccc(C(F)(F)F)c2)nc1CCOc1ccc(CC2(C(=O)O)CCCO2)cn1 (stereo not given) | 
23 | 96% | 486 nM | 65 nM | COc1ccc(-c2nc(CCOc3ccc(CC4(C(=O)O)CCCO4)cn3)c(C)o2)cc1 (stereo not given) | 
24 | 104% | 90 nM | 215 nM | COc1cccc(-c2nc(CCOc3ccc(CC4(C(=O)O)CCCO4)cn3)c(C)o2)c1 (stereo not given) | 
25 | 89% | 165 nM | 32 nM | Cc1oc(-c2ccccc2)nc1CCOc1ccc(C[C@]2(C(=O)O)CCCO2)cn1 | Activity [6]: 8.7%; bioavailability [9]: 59%; Activity [19]: 67%; Activity [20]: 7.2%; Activity [21]: 11.7%; half-life [10]: 282 min; Activity [11]: 99%; Activity [13]: 147%; Activity [14]: 15.7%; Activity [22]: 37%; clearance [16]: 2.5 mL/min/kg
26 | 96% | 228 nM | 78 nM | Cc1oc(-c2ccccc2)nc1CCOc1ccc(CC2(C(=O)O)CCCCO2)cn1 (stereo not given) | 
27 | 87% | 10 nM | 14 nM | Cc1oc(-c2ccc(Cl)cc2)nc1CCOc1ccc(CC2(C(=O)O)CCCO2)cn1 (stereo not given) | 
28 | 143% | 11 nM | 21 nM | Cc1oc(-c2ccc(C(F)(F)F)cc2)nc1CCOc1ccc(CC2(C(=O)O)CCCO2)cn1 (stereo not given) | 
29 | 86% | 134 nM | 277 nM | Cc1cccc(-c2nc(CCOc3ccc(CC4(C(=O)O)CCCO4)cn3)c(C)o2)c1 (stereo not given) | 
30 | 106% | 48 nM | 78 nM | Cc1oc(-c2ccccc2)nc1CCOc1ccc(CC2(C(=O)O)CCCO2)cn1 (stereo not given) | 
31 | 84% | 23 nM | 31 nM | Cc1ccc(-c2nc(CCOc3ccc(CC4(C(=O)O)CCCO4)cn3)c(C)o2)cc1 (stereo not given) | 
32 | 100% | 133 nM | 13 nM | COC(Cc1ccc(OCCc2ccc(Oc3cccc(Cl)c3)cc2C)nc1)C(=O)O (stereo not given) | EC50 [4]: 50 nM; Ki [5]: 15 nM
